Assay results from ChEMBL document CHEMBL1125701 (J Med Chem, 1991).

Key:
[1] = target: Kappa-type opioid receptor (Homo sapiens) (UniProt P41145); test: Competitive inhibition of Ethylketazocine on Guinea pig ileal longitudinal muscle for the opioid receptor kappa at 20 nM; type: functional
In short: (§1)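 Electrically stimulated guinea pig ileal longitudinal muscle, κ agonist ethylketazocine. The antagonist was preincubated for 15 min before agonist testing. Agonist IC50 was measured with and without antagonist on the same preparation. IC50 ratio = IC50 with antagonist / control IC50. Ke = [antagonist]/(IC50 ratio − 1).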

[2] = target: Kappa-type opioid receptor (Cavia porcellus) (UniProt P41144); test: Antagonistic potency at opioid receptor kappa (20 nM) (Ke =IC50 in the presence of antagonist divided by the control IC50 value); type: functional; in short: as §1
[3] = target: Kappa-type opioid receptor (Cavia porcellus) (UniProt P41144); test: Selectivity ratio is IC50 value of opioid receptor kappa to that of opioid receptor delta
[4] = target: Delta-type opioid receptor (Mus musculus) (UniProt P32300); test: Antagonistic potency at opioid receptor delta (100 nM) (Ke =IC50 in the presence of antagonist divided by the control IC50 value); type: functional
In short: (§2)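 Electrically stimulated mouse vas deferens preparation, δ agonist DADLE. The antagonist was incubated with the tissue for 15 min before agonist testing. DADLE IC50 was measured with and without antagonist on the same preparation. IC50 ratio = IC50 with antagonist / control IC50. Ke = [antagonist]/(IC50 ratio − 1).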

[5] = target: Mu-type opioid receptor (Cavia porcellus) (UniProt P97266); test: Selectivity ratio is IC50 value of mu-opioid receptor to that of delta-opioid receptor
[6] = target: Kappa-type opioid receptor (Cavia porcellus) (UniProt P41144)
[7] = target: Kappa-type opioid receptor (Homo sapiens) (UniProt P41145); conditions: 100 nM
[8] = target: Mu-type opioid receptor (Homo sapiens) (UniProt P35372); conditions: 100 nM
[9] = target: Mu-type opioid receptor (Cavia porcellus) (UniProt P97266)
[10] = target: Kappa-type opioid receptor (Cavia porcellus) (UniProt P41144); test: Antagonistic potency at opioid receptor kappa (200 nM) (Ke =IC50 in the presence of antagonist divided by the control IC50 value); type: functional; in short: as §1
[11] = target: Mu-type opioid receptor (Homo sapiens) (UniProt P35372); test: Competitive inhibition of Morphine on Guinea pig ileal longitudinal muscle for the opioid receptor mu at 200 nM; type: functional
In short: as §1, with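 “μ” for “κ”, “morphine.” for “ethylketazocine.”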

[12] = target: Mu-type opioid receptor (Cavia porcellus) (UniProt P97266); test: Antagonistic potency at opioid receptor mu (200 nM) (Ke =IC50 in the presence of antagonist divided by the control IC50 value); type: functional
In short: as §1, with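 “μ” for “κ”, “morphine.” for “ethylketazocine.”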

[13] = target: Kappa-type opioid receptor (Cavia porcellus) (UniProt P41144); test: Selectivity ratio is IC50 value of opioid receptor kappa to that of delta-opioid receptor
[14] = target: Kappa-type opioid receptor (Homo sapiens) (UniProt P41145); test: Competitive inhibition of Ethylketazocine on Guinea pig ileal longitudinal muscle for the opioid receptor kappa at 200 nM; type: functional; in short: as §1
[15] = target: Kappa-type opioid receptor (Cavia porcellus) (UniProt P41144); test: Selectivity ratio is Ki value of opioid receptor kappa to that of delta-opioid receptor
[16] = target: Mu-type opioid receptor (Cavia porcellus) (UniProt P97266); test: Selectivity ratio is Ki value of mu-opioid receptor to that of delta-opioid receptor
[17] = target: Mu-type opioid receptor (Cavia porcellus, UniProt P97266); test: Compound was evaluated for the binding affinity to Opioid receptor mu using [3H]DAMGO as radioligand in guinea pig brain membrane; type: cell membranes
[18] = target: Kappa-type opioid receptor (Cavia porcellus, UniProt P41144); test: Compound was evaluated for the binding affinity to opioid receptor kappa using [3H]-EK as radioligand in guinea pig brain membrane; type: cell membranes
In short: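 Radioligand displacement in guinea pig brain membranes, modified from an earlier published method. [3H]EK was used with 1 μM DAMGO present to block μ sites.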

[19] = target: Delta-type opioid receptor (Mus musculus) (UniProt P32300); test: Antagonistic potency at opioid receptor delta (200 nM) (Ke =IC50 in the presence of antagonist divided by the control IC50 value); type: functional; in short: as §2
[20] = target: Delta-type opioid receptor (Mus musculus) (UniProt P32300); test: Antagonistic potency at opioid receptor delta (20 nM) (Ke =IC50 in the presence of antagonist divided by the control IC50 value); type: functional; in short: as §2

Row | SMILES | Ratio [3] | Ke [4] | Ratio [5] | Ke [6] | Ke [9] | Ke [10] | Ke [12] | further results
1 | Oc1ccc2c3c1O[C@H]1C(c4ccc[nH]4)=CC[C@@]4(O)[C@@H](C2)N(CC2CC2)CC[C@]314 | 0.03 | 8.2 | – | – | – | – | – | IC50 ratio [1]: 89; Ke [2]: 0.23
2 | Oc1ccc2c3c1O[C@H]1c4nc5ccccc5cc4C[C@@]4(O)[C@@H](C2)N(CC2CC2)CC[C@]314 | 8 | 1.9 | 6 | 15.4 | 11 | – | – | IC50 ratio [7]: 7.5; IC50 ratio [8]: 9.9
3 | Oc1ccc2c3c1O[C@H]1C(c4c[nH]c5ccccc45)=CC[C@@]4(O)[C@@H](C2)N(CC2CC2)CC[C@]314 | – | – | 0.21 | – | – | 0.83 | 1.1 | IC50 ratio [11]: 189; Ratio [13]: 0.16; IC50 ratio [14]: 243; Ratio [15]: 6; Ratio [16]: 0.6; Ki [17]: 0.63 nM; Ki [18]: 6.2 nM; Ke [19]: 5.1
4 | Cn1c2c(c3c1[C@@H]1Oc4c(O)ccc5c4[C@@]14CCN(CC1CC1)[C@H](C5)[C@]4(O)C3)CCCC2 | – | – | – | 254 | 158 | – | – | –
5 | Oc1ccc2c3c1O[C@H]1C(c4ccccc4)=CC[C@@]4(O)[C@@H](C2)N(CC2CC2)CC[C@]314 | – | 13.5 | – | 1.7 | 0.68 | – | – | IC50 ratio [8]: 148
6 | Oc1ccc2c3c1O[C@H]1c4nc5ccccc5nc4C[C@@]4(O)[C@@H](C2)N(CC2CC2)CC[C@]314 | 5 | – | 3 | – | – | 10 | 5.5 | IC50 ratio [11]: 37; Ke [20]: 1.9; IC50 ratio [14]: 21; Ratio [15]: 227; Ratio [16]: 9
7 | Oc1ccc2c3c1O[C@H]1c4oc5ccccc5c4C[C@@]4(O)[C@@H](C2)N(CC2CC2)CC[C@]314 | – | – | – | – | – | 48 | 27 | Ke [20]: 0.27
